{"source": "ChEMBL document CHEMBL1132146", "about": "“Chemical stability and fate of the cytostatic drug ifosfamide and its N-dechloroethylated metabolites in acidic aqueous solutions” (J Med Chem, 1999)", "key": {"[1]": {"experiment": "acute toxicity against mouse after ip administration", "assay_type": "organism-based", "conditions": "in vivo", "in_short": "(§1)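 Single iv or ip injection; two female SD rats or male CD2F1 mice per dose group. Lethality and clinical signs of toxicity observed for 28 days to give an approximate LD50. Animals kept specific-pathogen-free with pellet diet and acidified water (pH 3) ad libitum.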"}, "L1210": {"system": "L1210", "experiment": "In vitro antitumor activity against murine leukemic L1210 cells; No activity", "assay_type": "functional, cell-based", "conditions": "Mus musculus"}, "P388 [2]": {"system": "P388", "experiment": "In vivo antitumor activity against murine P388 leukemia; No activity", "assay_type": "functional, organism-based", "conditions": "Mus musculus"}, "[3]": {"experiment": "acute toxicity against rat after iv administration", "assay_type": "organism-based", "conditions": "in vivo", "in_short": "as §1"}, "[4]": {"experiment": "pKa. (dissociation constant) of the compound", "assay_type": "physicochemical", "in_short": "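³¹P NMR titration at 25 °C in aqueous 0.1 M NaCl to keep ionic strength constant. pH adjusted with NaOH or HCl and measured before and after each spectrum. pKa calculated from the pH dependence of the chemical shift.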"}, "P388 [5]": {"system": "P388", "experiment": "In vivo antitumor activity against murine P388 leukemia; Effective", "assay_type": "functional, organism-based", "conditions": "Mus musculus"}}}
{"smiles": "O=P(O)(O)OCCCN1CC1", "values": [{"measurement": "LD50", "setting": "[1]", "result": 180, "unit": "mg/kg"}, {"measurement": "Activity", "setting": "L1210", "result": "No activity"}, {"measurement": "Activity", "setting": "P388 [2]", "result": "No activity"}]}
{"smiles": "NP1(=O)OCCCN1CCCl", "note": "(centres undefined)", "values": [{"measurement": "LD50", "setting": "[3]", "result": "> 1000", "unit": "mg/kg"}]}
{"smiles": "NP(=O)(O)OCCCNCCCl", "values": [{"measurement": "pKa", "setting": "[4]", "result": 2.3}]}
{"smiles": "O=P(O)(OCCCNCCCl)OP(=O)(O)OCCCNCCCl", "values": [{"measurement": "LD50", "setting": "[1]", "result": "> 1000", "unit": "mg/kg"}, {"measurement": "Activity", "setting": "L1210", "result": "No activity"}, {"measurement": "Activity", "setting": "P388 [2]", "result": "No activity"}]}
{"smiles": "NP1(=O)NCCCO1", "note": "(centres undefined)", "values": [{"measurement": "Activity", "setting": "L1210", "result": "No activity"}]}
{"smiles": "O=P1(NCCCl)NCCCO1", "note": "(centres undefined)", "values": [{"measurement": "LD50", "setting": "[3]", "result": 800, "unit": "mg/kg"}, {"measurement": "Activity", "setting": "L1210", "result": "No activity"}, {"measurement": "Activity", "setting": "P388 [2]", "result": "No activity"}]}
{"smiles": "O=P1(NCCCl)OCCCN1CCCl", "note": "(centres undefined) [IFOSFAMIDE]", "values": [{"measurement": "LD50", "setting": "[1]", "result": 700, "unit": "mg/kg"}, {"measurement": "LD50", "setting": "[3]", "result": 300, "unit": "mg/kg"}, {"measurement": "Activity", "setting": "P388 [5]", "result": "Effective"}]}
{"smiles": "O=P(O)(O)OCCCNCCCl", "values": [{"measurement": "LD50", "setting": "[3]", "result": 800, "unit": "mg/kg"}, {"measurement": "Activity", "setting": "L1210", "result": "No activity"}, {"measurement": "Activity", "setting": "P388 [2]", "result": "No activity"}]}
{"smiles": "O=P1(O)NCCCO1", "values": [{"measurement": "pKa", "setting": "[4]", "result": 4.1}]}
